Measured values: ChEMBL document CHEMBL1154414, “In vitro and in vivo activities of T-705 against arenavirus and bunyavirus infections” (Antimicrob Agents Chemother, 2007)
Calls of active or inactive are those of the source. The rule behind the calls is not given here.

Tests used:
Punta Toro virus [1] = assay: Antiviral activity against 50 PFU Punta Toro virus Adames infected C57BL/6 mouse assessed as mean day of death at 10 mg/kg, po twice daily for 5 days administered 24 hrs post viral challenge; format: functional
Method in brief: (§1)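 Groups of 15 mice (25–30 placebo) were inoculated subcutaneously with PTV. Drug in 0.4% carboxymethylcellulose was given by oral gavage twice daily.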

Pichinde virus [2] = assay: Antiviral activity against Pichinde virus An 4763 infected Syrian golden hamster assessed as animals with detectable virus level in serum at 50 mg/kg, po twice daily for 7 days administered 24 hrs post viral-challenge measured on day 7 of viral infection; format: functional
Method in brief: (§2)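 Hamsters (groups of 15, placebo 25-30) were dosed orally by gavage twice daily (drug suspended in 0.4% CMC) after bilateral intraperitoneal challenge with 65 PFU. Five per group were killed on day 7. Liver homogenate or serum was serially diluted onto triplicate B-SC-1 wells, CPE was read at 6-8 days, and the 50% endpoint was taken. Range was 2.8-9.5 log10 CCID50/0.1 g or 0.1 ml, with undetectable assigned <2.8.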

Punta Toro virus [3] = assay: Antiviral activity against 50 PFU Punta Toro virus Adames infected C57BL/6 mouse assessed as mean viral titer per 0.1 g of liver at 10 mg/kg, po twice daily administered 24 hrs post viral challenge measured on day 3 of viral infection; format: functional
Method in brief: (§3)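 Mice were infected subcutaneously with PTV and dosed by oral gavage twice daily with drug in 0.4% CMC. Five per group (10 placebo) were sacrificed on day 3 or 4. Serially diluted liver homogenate or serum went into triplicate LLC-MK2 wells, and CPE 50% endpoints were read at 6–8 days. The range was 2.8–9.5 log10 CCID50/0.1 g or 0.1 ml, with undetectable samples set to 2.8 and saturated samples to 9.5.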

Pichinde virus [4] = assay: Antiviral activity against Pichinde virus An 4763 infected Syrian golden hamster assessed as animals with detectable virus level in serum at 20 mg/kg, po twice daily for 7 days administered 72 hrs post viral-challenge measured on day 7 of viral infection; format: functional; method in brief: as §2
Pichinde virus [5] = assay: Antiviral activity against Pichinde virus An 4763 infected Syrian golden hamster assessed as inhibition of liver damage at 40 mg/kg, po twice daily for 7 days administered 4 hrs before viral-challenge measured on day 7 of viral infection; format: functional, organism-based; parameters: dose 40 mg/kg
Method in brief: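 Hamsters were challenged intraperitoneally (bilateral, 65 PFU) and dosed twice daily by oral gavage in 0.4% CMC. On day 7, five animals per group were sacrificed. Livers were scored 0-4 for hepatic icterus (0 normal, 4 maximal yellow coloration), and serum ALT was measured by kinetic assay.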

Punta Toro virus [6] = assay: Antiviral activity against 5000 PFU Punta Toro virus Adames infected C57BL/6 mouse assessed as mean viral titer per 0.1 g of liver at 30 mg/kg, po twice daily administered 24 hrs post viral challenge measured on day 3 of viral infection; format: functional
Method in brief: (§4)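 Mice were infected subcutaneously with PTV and dosed by oral gavage twice daily; 5 per group (10 placebo) were killed on day 3 or 4. Liver homogenate or serum was serially diluted onto triplicate LLC-MK2 monolayers, and CPE was read 6–8 days later. 50% endpoints gave log10 CCID50 per 0.1 g liver or 0.1 ml serum. Detection range was 2.8–9.5; undetectable samples were assigned <2.8.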

Pichinde virus [7] = assay: Antiviral activity against Pichinde virus An 4763 infected Syrian golden hamster assessed as mean viral titer per 0.1 mL of serum at 20 mg/kg, po twice daily for 7 days administered 24 hrs post viral-challenge; format: functional; method in brief: as §2
Pichinde virus [8] = assay: Antiviral activity against Pichinde virus An 4763 infected Syrian golden hamster assessed as mean day of death at 50 mg/kg, po twice daily for 7 days administered 24 hrs post viral-challenge; format: functional
Method in brief: (§5)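 Groups of 15 hamsters (placebo 25-30) were challenged intraperitoneally (bilateral, 65 PFU) and dosed twice daily by oral gavage in 0.4% CMC for 5 to 7 days.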

Punta Toro virus [9] = assay: Antiviral activity against 50 PFU Punta Toro virus Adames infected C57BL/6 mouse assessed as mean viral titer per 0.1 mL of serum at 10 mg/kg, po twice daily administered 24 hrs post viral challenge measured on day 3 of viral infection; format: functional; method in brief: as §3
Pichinde virus [10] = assay: Antiviral activity against Pichinde virus An 4763 infected Syrian golden hamster assessed as mean day of death at 50 mg/kg, po twice daily for 7 days administered 72 hrs post viral-challenge measured on day 7 of viral infection; format: functional; method in brief: as §5
Pichinde virus [11] = assay: Antiviral activity against Pichinde virus An 4763 infected Syrian golden hamster assessed as animals with detectable virus level in liver at 50 mg/kg, po twice daily for 7 days administered 72 hrs post viral-challenge measured on day 7 of viral infection; format: functional; method in brief: as §2
Punta Toro virus [12] = assay: Antiviral activity against 500 PFU Punta Toro virus Adames infected C57BL/6 mouse assessed as mean serum ALT levels at 30 mg/kg, po twice daily administered 24 hrs post viral challenge measured on day 3 of viral infection; format: functional
Method in brief: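 C57BL/6 mice received subcutaneous PTV, then oral gavage twice daily for 5–7 days. T-705 was given in 0.4% CMC and ribavirin in saline. Five mice per group (10 placebo) were killed on day 3 or 4, and serum was collected. ALT activity was measured by kinetic assay. Three sham-infected mice set baselines.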

Pichinde virus [13] = assay: Antiviral activity against Pichinde virus An 4763 infected Syrian golden hamster assessed as mean viral titer per 0.1 g of liver at 20 mg/kg, po twice daily for 7 days administered 24 hrs post viral-challenge measured on day 7 of viral infection; format: functional; method in brief: as §2
Tacaribe virus = assay: Antiviral activity against Tacaribe virus TRVL11573 in Vero cells assessed as inhibition of virus-induced visual cytopathic effect after 7 to 8 days; format: functional, organism-based; settings: Mammarenavirus tacaribeense
Method in brief: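 Subconfluent (50-70%) Vero cells were infected with virus in 2% FBS medium at the CCID50 giving maximal CPE. Half-log drug dilutions were added at infection. EC50 was obtained by regression analysis.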

Punta Toro virus [14] = assay: Antiviral activity against 50 PFU Punta Toro virus Adames infected C57BL/6 mouse assessed as mean day of death at 30 mg/kg, po twice daily for 5 days administered 24 hrs post viral challenge; format: functional; method in brief: as §1
Pichinde virus [15] = assay: Antiviral activity against Pichinde virus An 4763 infected Syrian golden hamster assessed as mean day of death at 40 mg/kg, po twice daily for 7 days administered 4 hrs before viral-challenge; format: functional; method in brief: as §5
Punta Toro virus [16] = assay: Antiviral activity against 5000 PFU Punta Toro virus Adames infected C57BL/6 mouse assessed as animals with detectable virus level in serum at 30 mg/kg, po twice daily administered 24 hrs post viral challenge measured on day 3 of viral infection; format: functional; method in brief: as §4
Pichinde virus [17] = assay: Antiviral activity against Pichinde virus An 4763 infected Syrian golden hamster assessed as mean viral titer per 0.1 g of liver at 50 mg/kg, po twice daily for 7 days administered 72 hrs post viral-challenge measured on day 7 of viral infection; format: functional; method in brief: as §2
Punta Toro virus [18] = assay: Antiviral activity against 500 PFU Punta Toro virus Adames infected C57BL/6 mouse assessed as mean viral titer per 0.1 g of liver at 30 mg/kg, po twice daily administered 24 hrs post viral challenge measured on day 3 of viral infection; format: functional; method in brief: as §4
Punta Toro virus [19] = assay: Antiviral activity against Punta Toro virus Adames infected Syrian golden hamster assessed as inhibition of liver damage at 30 mg/kg, po twice daily administered 4 hrs before viral challenge measured on day 4 of viral infection; format: functional, organism-based; parameters: dose 30 mg/kg
Method in brief: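 Hamsters were challenged subcutaneously with 50 PFU and dosed twice daily by oral gavage in 0.4% CMC. Five per group were sacrificed on day 3 or 4. Livers were scored 0-4 for icterus, and serum ALT was measured by kinetic assay against three sham-infected baseline animals.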

Row | Structure (SMILES) | Activity (Punta Toro virus [1]) [days] | Activity (Pichinde virus [2]) [%] | log10CCID50 (Punta Toro virus [3]) | Activity (Pichinde virus [4]) [%] | Activity (Pichinde virus [5]) | log10CCID50 (Punta Toro virus [6]) | log10CCID50 (Pichinde virus [7]) | Activity (Pichinde virus [8]) [days] | log10CCID50 (Punta Toro virus [9]) | Activity (Pichinde virus [10]) [days] | Activity (Pichinde virus [11]) [%] | Activity (Punta Toro virus [12]) [IU/L] | log10CCID50 (Pichinde virus [13]) | EC50 (Tacaribe virus) [µM] | Activity (Punta Toro virus [14]) [days] | Activity (Pichinde virus [15]) [days] | Activity (Punta Toro virus [16]) [%] | log10CCID50 (Pichinde virus [17]) | log10CCID50 (Punta Toro virus [18]) | Activity (Punta Toro virus [19])
1 | NC(=O)c1nc(F)cnc1O [FAVIPIRAVIR] | 5.8 | 80 | <2.8 | 100 | Active | <2.9 | >9 | >21 | 6.9 | 14.8 | 100 | 900 | >8.4 | 6 | >21 | 11 | 80 | 6.8 | <3.2 | Active
2 | NC(=O)c1ncn([C@@H]2O[C@H](CO)[C@@H](O)[C@H]2O)n1 [RIBAVIRIN] | 5.3 | 40 | <3.3 | 100 | Active | <2.9 | <5.1 | >21 | <4.9 | 18.5 | 100 | 450 | 6 | 10 | >21 | 11 | 60 | 6.5 | <3.1 | Active
